Experiments:
Assay type in all cases: cell-based
HIV-1 NL4-3 Nanoluc-sec = conditions: for SI, selectivity index, calculated as CC50/EC50: CC50 (MT4) / EC50 (HIV-1 in MT4)
[1] = CytoTox-Glo cytotoxicity assay in MT4 cells; conditions: human
[2] = test system: T cell latent HIV-1 model JLat-A2; test: FACS analysis of GFP-expressing J-Lat; conditions: JLat-A2, 10 and 50 nM, 72 h
Summary of the method: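 J-Lat (A2) latently infected cells at 1×10⁶ cells/well, incubated with test compounds at various concentrations, 37 °C, 72 h. GFP-expressing cells scored by flow cytometry.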

[3] = Cytotoxicity against U937 cell; conditions: human, U937 cells
Summary of the method: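 Cells cultured 3 days with test compound over a concentration range. Viability read by CytoTox-Glo cytotoxicity assay per manufacturer's protocol, same method as for MT4 cells. CC50 taken as the concentration giving 50% reduction in cell viability.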

CC1=C[C@@H]2C(=O)[C@]3(C=C(C)[C@H](O)[C@@]3(O)[C@@H]1OC(=O)c1ccccc1)[C@H](C)C[C@@H]1[C@H]2C1(C)C [Compound 1, 5-O-benzoyl-20-deoxyingenol]
SI, selectivity index, calculated as CC50/EC50 (HIV-1 NL4-3 Nanoluc-sec): >216

CC1=C[C@@H]2C(=O)[C@]3(C=C(C)[C@H](OC(=O)c4ccccc4)[C@@]3(O)[C@@H]1O)[C@H](C)C[C@@H]1[C@H]2C1(C)C [Compound 2, 3-O-benzoyl-20-deoxyingenol]
SI, selectivity index, calculated as CC50/EC50 (HIV-1 NL4-3 Nanoluc-sec): >302

CC(=O)O[C@H]1C(C)=C[C@]23C(=O)[C@@H](C=C(C)[C@@H](OC(=O)c4ccccc4)[C@]12O)[C@H]1[C@@H](C[C@H]3C)C1(C)C [Compound 3, kansuiphorin C]
SI, selectivity index, calculated as CC50/EC50 (HIV-1 NL4-3 Nanoluc-sec): >23

CC(=O)OCC1=C[C@@H]2C(=O)[C@]3(C=C(C)[C@H](O)[C@@]3(O)[C@@H]1O)[C@H](C)C[C@@H]1[C@H]2C1(C)C [Compound 4, ingenol monoacetate]
SI, selectivity index, calculated as CC50/EC50 (HIV-1 NL4-3 Nanoluc-sec): >10

CCCCCCCCCCCC(=O)O[C@@]12C[C@@H](C)[C@]34C=C(C)[C@H](OC(=O)C(C)C(C)C)[C@@]3(O)[C@H](O)C(CO)=C[C@H](C4=O)[C@@H]1C2(C)C (some centres unmarked) [Compound 5, 3-O-(2,3-dimethylbutanoyl)-13-O-dodecanoylingenol]
SI, selectivity index, calculated as CC50/EC50 (HIV-1 NL4-3 Nanoluc-sec): >7500

C=C1[C@H](OC(=O)c2ccccc2)[C@H]2[C@@H](OC(C)=O)[C@](C)(O)[C@H](OC(C)=O)[C@]2(O)C(=O)[C@@H](C)[C@H]2O[C@@H]2C(C)(C)C(=O)[C@H](O)[C@H]1OC(=O)c1ccccc1 [Compound 7, kansuinin C]
anti-HIV activity (HIV-1 NL4-3 Nanoluc-sec; jatrophane diterpenoids isolated from E3-fraction): no anti-HIV activity

CCCCCCCCCCCC(=O)O[C@@]12C[C@@H](C)[C@]34C=C(C)[C@H](O)[C@@]3(O)[C@H](O)C(CO)=C[C@H](C4=O)[C@@H]1C2(C)C [Compound 11, 13-oxyingenol-13-dodecanoate]
SI, selectivity index, calculated as CC50/EC50 (HIV-1 NL4-3 Nanoluc-sec): >273

COc1ccc(C(=O)O[C@H]2C(C)=C[C@]34C(=O)[C@@H](C=C(C)[C@@H](O)[C@]23O)[C@H]2[C@@H](C[C@H]4C)C2(C)C)cc1 [Compound 12a, 3-(p-Methoxybenzoyl)-20-deoxyingenol]
SI, selectivity index, calculated as CC50/EC50 (HIV-1 NL4-3 Nanoluc-sec): >64

COc1ccc(C(=O)O[C@@H]2C(C)=C[C@@H]3C(=O)[C@]4(C=C(C)[C@H](O)[C@@]24O)[C@H](C)C[C@@H]2[C@H]3C2(C)C)cc1 [Compound 12b, 5-(p-methoxybenzoyl)-20-deoxyingenol]
SI, selectivity index, calculated as CC50/EC50 (HIV-1 NL4-3 Nanoluc-sec): >20

CC1=C[C@@H]2C(=O)[C@]3(C=C(C)[C@H](OC(=O)/C=C/c4ccccc4)[C@@]3(O)[C@@H]1O)[C@H](C)C[C@@H]1[C@H]2C1(C)C [Compound 13a, 3-(trans-Cinnamoyl)-20-deoxyingenol]
SI, selectivity index, calculated as CC50/EC50 (HIV-1 NL4-3 Nanoluc-sec): >45

CC1=C[C@@H]2C(=O)[C@]3(C=C(C)[C@H](O)[C@@]3(O)[C@@H]1OC(=O)/C=C/c1ccccc1)[C@H](C)C[C@@H]1[C@H]2C1(C)C [Compound 13b, 5-(trans-cinnamoyl)-20-deoxyingenol]
SI, selectivity index, calculated as CC50/EC50 (HIV-1 NL4-3 Nanoluc-sec): >22

CC1=C[C@@H]2C(=O)[C@]3(C=C(C)[C@H](OC(=O)c4ccc5ccccc5c4)[C@@]3(O)[C@@H]1O)[C@H](C)C[C@@H]1[C@H]2C1(C)C [Compound 14a, 3-(2-Naphthoyl)-20-deoxyingenol]
SI, selectivity index, calculated as CC50/EC50 (HIV-1 NL4-3 Nanoluc-sec): >543

C/C=C/C(=O)O[C@H]1C(C)=C[C@]23C(=O)[C@@H](C=C(C)[C@@H](O)[C@]12O)[C@H]1[C@@H](C[C@H]3C)C1(C)C [Compound 15a, 3-Crotonoyl-20-deoxyingenol]
SI, selectivity index, calculated as CC50/EC50 (HIV-1 NL4-3 Nanoluc-sec): >17

C/C=C/C(=O)O[C@@H]1C(C)=C[C@@H]2C(=O)[C@]3(C=C(C)[C@H](O)[C@@]13O)[C@H](C)C[C@@H]1[C@H]2C1(C)C [Compound 15b, 5-crotonoyl-20-deoxyingenol]
SI, selectivity index, calculated as CC50/EC50 (HIV-1 NL4-3 Nanoluc-sec): >16

C/C=C(\C)C(=O)O[C@H]1C(C)=C[C@]23C(=O)[C@@H](C=C(C)[C@@H](O)[C@]12O)[C@H]1[C@@H](C[C@H]3C)C1(C)C [Compound 16, 3-Tigloyl-20-deoxyingenol]
SI, selectivity index, calculated as CC50/EC50 (HIV-1 NL4-3 Nanoluc-sec): >46 | CC50 at 3 days [1]: > 9.7 µM

C/C=C(/C)C(=O)O[C@H]1C(C)=C[C@]23C(=O)[C@@H](C=C(C)[C@@H](O)[C@]12O)[C@H]1[C@@H](C[C@H]3C)C1(C)C [Compound 17, 3-angeloyl-20-deoxyingenol]
SI, selectivity index, calculated as CC50/EC50 (HIV-1 NL4-3 Nanoluc-sec): >22.8

CCCCCCCC(=O)O[C@H]1C(C)=C[C@]23C(=O)[C@@H](C=C(C)[C@@H](O)[C@]12O)[C@H]1[C@@H](C[C@H]3C)C1(C)C [Compound 18, 3-Octanoyl-20-deoxyingenol]
SI, selectivity index, calculated as CC50/EC50 (HIV-1 NL4-3 Nanoluc-sec): >59.9

C/C=C(/C)C(=O)O[C@H]1C(C)=C[C@]23C(=O)[C@@H](C=C(CO)[C@@H](O)[C@]12O)[C@H]1[C@@H](C[C@H]3C)C1(C)C [Compound 22, 3-Angeloylingenol]
SI, selectivity index, calculated as CC50/EC50 (HIV-1 NL4-3 Nanoluc-sec): >2067 | activation of green fluorescent protein (GFP) expression [2]: comparable potency

CC1=C[C@]23C(=O)[C@@H](C=C(CO)[C@@H](O)[C@]2(O)[C@H]1OC(=O)c1ccc2ccccc2c1)[C@H]1[C@@H](C[C@H]3C)C1(C)C [Compound 23, 3-(2-Naphthoyl)ingenol]
SI, selectivity index, calculated as CC50/EC50 (HIV-1 NL4-3 Nanoluc-sec): >6153 | activation of green fluorescent protein (GFP) expression [2]: comparable potency | CC50 at 3 days [3]: > 2 µM
